Assay results as given in ChEMBL document CHEMBL2074309, “The drug transporter P-glycoprotein limits oral absorption and brain entry of HIV-1 protease inhibitors” (J Clin Invest, 1998).

Columns and labels:
[1] = biological target: T1, ATP-dependent translocase ABCB1 (Homo sapiens, UniProt P08183); test: TP_TRANSPORTER: transepithelial transport (basal to apical) in MDR1-expressing LLC-PK1 cells; format: functional, cell-based; settings: pig
Outline: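 L-MDR1 cells (LLC-PK1 expressing MDR1) plated at 4×10^5 cells/12-mm well on 3.0 µm polycarbonate Transwell filters, used day 4; resistance ≥200 Ω after blank correction. Serum-free Optimem; [14C]-drug 5 µM added to basal compartment, apical radioactivity sampled at 1, 2, 3, 4 h by scintillation, given as % of total added; parental LLC-PK1 run alongside; mean ± SE, ≥3 experiments.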

[2] = biological target: ATP-dependent translocase ABCB1 (Mus musculus, UniProt P21447); test: TP_TRANSPORTER: increase in brain concentration in mdr1a(-/-) mouse; format: functional, organism-based; settings: in vivo
ATP-dependent translocase ABCB1 (Mus musculus, UniProt P21447), sequence (P21447 whole entry): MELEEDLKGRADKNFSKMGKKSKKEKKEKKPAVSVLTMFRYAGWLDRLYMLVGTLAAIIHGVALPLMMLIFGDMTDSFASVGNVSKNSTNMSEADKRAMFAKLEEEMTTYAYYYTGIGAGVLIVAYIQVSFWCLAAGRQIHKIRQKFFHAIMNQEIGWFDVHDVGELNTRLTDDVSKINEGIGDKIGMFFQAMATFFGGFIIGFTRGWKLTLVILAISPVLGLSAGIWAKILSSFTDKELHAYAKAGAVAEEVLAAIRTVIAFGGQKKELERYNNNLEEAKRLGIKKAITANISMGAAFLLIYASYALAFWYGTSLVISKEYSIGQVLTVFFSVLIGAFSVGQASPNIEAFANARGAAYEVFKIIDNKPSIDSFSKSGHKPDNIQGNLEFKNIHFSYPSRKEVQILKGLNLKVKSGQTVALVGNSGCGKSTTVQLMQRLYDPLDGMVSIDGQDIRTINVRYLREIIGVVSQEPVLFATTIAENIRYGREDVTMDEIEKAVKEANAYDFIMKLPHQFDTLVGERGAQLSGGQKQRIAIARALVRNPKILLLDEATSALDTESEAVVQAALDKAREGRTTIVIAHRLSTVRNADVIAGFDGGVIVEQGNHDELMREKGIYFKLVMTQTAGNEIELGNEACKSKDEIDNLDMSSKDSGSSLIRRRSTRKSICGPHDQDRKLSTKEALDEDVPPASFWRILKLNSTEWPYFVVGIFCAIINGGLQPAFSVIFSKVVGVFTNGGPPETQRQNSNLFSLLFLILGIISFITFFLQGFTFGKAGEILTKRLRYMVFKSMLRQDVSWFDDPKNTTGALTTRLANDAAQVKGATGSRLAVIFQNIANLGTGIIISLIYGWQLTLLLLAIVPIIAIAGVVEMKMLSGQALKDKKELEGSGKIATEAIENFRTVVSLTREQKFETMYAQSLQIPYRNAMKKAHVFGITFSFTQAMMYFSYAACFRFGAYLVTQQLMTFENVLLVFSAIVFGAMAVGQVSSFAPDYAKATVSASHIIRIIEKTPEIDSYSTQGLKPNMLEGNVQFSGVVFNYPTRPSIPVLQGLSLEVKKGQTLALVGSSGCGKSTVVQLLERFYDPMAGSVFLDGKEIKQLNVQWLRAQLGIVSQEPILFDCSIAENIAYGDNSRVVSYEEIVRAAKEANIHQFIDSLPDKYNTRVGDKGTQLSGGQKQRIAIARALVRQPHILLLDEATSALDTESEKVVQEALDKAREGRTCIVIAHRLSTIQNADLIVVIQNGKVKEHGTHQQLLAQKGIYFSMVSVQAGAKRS
Outline: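 Male mdr1a(-/-) (FVB/TacBR-[KO]mdr1aN7) and matched mdr1a(+/+) FVB/NTacBR mice, 6–12 wk, three per group. [14C]-drug (indinavir 1.5 mg/kg, nelfinavir 3 mg/kg, saquinavir 2 mg/kg) in ethanol/0.9% saline, given i.v. into tail vein over 10 min. At 4 h, isoflurane anesthesia, orbital exsanguination, brain homogenized in 4% BSA. Total radioactivity by scintillation; value is (-/-)/(+/+) ratio of brain levels.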

[3] = biological target: T1, ATP-dependent translocase ABCB1; test: TP_TRANSPORTER: inhibition of Saquinavir transepithelial transport (basal to apical) (Saquinavir: 5 uM, PSC-833: 1 uM) in Caco-2 cells; format: functional, cell-based; settings: caco-2, 1 µM
Outline: (§1)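 Caco-2 monolayers on 0.4 µm polycarbonate Transwell filters, plated at 10^5 cells/12-mm well, used on day 4; wells with resistance ≥200 Ω (blank-corrected) used. […] Radioactivity reaching apical side sampled at 1, 2, 3, 4 h, expressed as % of added; mean ± SE, ≥3 experiments.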

[4] = biological target: T1, ATP-dependent translocase ABCB1; test: TP_TRANSPORTER: inhibition of Nelfinavir transepithelial transport (basal to apical) (Nrlfinavir: 5 uM, PSC-833: 1 uM) in Caco-2 cells; format: functional, cell-based; settings: caco-2, 1 µM; outline: as §1
[5] = biological target: T1, ATP-dependent translocase ABCB1; test: TP_TRANSPORTER: inhibition of Indinavir transepithelial transport (basal to apical) (Indinavir: 5 uM, PSC-833: 1 uM) in Caco-2 cells; format: functional, cell-based; settings: caco-2, 1 µM; outline: as §1

T1 sequence (P08183 whole entry): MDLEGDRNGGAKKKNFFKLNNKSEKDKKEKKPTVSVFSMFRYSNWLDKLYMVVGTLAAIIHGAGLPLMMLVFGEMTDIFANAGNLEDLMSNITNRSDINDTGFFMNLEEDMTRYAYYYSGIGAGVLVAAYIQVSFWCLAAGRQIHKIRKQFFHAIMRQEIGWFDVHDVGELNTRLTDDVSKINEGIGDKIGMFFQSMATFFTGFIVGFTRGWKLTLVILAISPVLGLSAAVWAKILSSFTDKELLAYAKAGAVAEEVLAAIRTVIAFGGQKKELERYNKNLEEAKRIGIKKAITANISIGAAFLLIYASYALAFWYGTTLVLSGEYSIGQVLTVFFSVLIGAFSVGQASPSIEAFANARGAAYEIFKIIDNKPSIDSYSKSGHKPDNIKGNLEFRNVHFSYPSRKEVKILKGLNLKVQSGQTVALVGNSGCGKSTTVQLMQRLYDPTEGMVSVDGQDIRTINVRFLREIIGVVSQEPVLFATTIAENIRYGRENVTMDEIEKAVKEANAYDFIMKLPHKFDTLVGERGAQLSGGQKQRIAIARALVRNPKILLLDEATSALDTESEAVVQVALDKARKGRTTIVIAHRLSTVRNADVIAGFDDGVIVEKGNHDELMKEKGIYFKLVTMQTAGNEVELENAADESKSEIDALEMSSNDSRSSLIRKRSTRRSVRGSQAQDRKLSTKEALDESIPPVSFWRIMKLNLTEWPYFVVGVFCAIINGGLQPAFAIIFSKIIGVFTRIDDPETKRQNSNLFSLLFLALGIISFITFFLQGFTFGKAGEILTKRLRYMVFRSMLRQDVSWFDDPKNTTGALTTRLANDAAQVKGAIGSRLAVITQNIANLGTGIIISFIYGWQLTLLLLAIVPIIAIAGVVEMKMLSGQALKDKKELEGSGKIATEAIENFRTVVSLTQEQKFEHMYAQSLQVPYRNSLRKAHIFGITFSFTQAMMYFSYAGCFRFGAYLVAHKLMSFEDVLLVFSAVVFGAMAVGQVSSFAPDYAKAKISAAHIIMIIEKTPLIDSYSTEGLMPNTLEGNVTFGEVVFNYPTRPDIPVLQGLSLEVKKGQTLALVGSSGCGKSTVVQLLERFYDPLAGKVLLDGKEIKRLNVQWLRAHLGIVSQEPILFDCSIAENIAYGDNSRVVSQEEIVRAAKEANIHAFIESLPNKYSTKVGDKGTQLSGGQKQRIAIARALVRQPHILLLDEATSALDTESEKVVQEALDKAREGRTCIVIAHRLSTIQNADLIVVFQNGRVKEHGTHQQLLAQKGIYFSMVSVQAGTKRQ

Row | Compound | Activity [1] | Activity [2] | Activity [3] | Activity [4] | Activity [5]
1 | Cc1c(O)cccc1C(=O)N[C@@H](CSc1ccccc1)[C@H](O)CN1C[C@H]2CCCC[C@H]2C[C@H]1C(=O)NC(C)(C)C | substrate [+] | substrate [+] |  |  | 
2 | CC(C)(C)NC(=O)[C@@H]1C[C@@H]2CCCC[C@@H]2CN1C[C@@H](O)[C@H](Cc1ccccc1)NC(=O)[C@H](CC(N)=O)NC(=O)c1ccc2ccccc2n1 |  | substrate [+] |  |  | 
3 | C/C=C/C[C@@H](C)C(=O)[C@H]1C(=O)N[C@@H](C(C)C)C(=O)N(C)CC(=O)N(C)[C@@H](CC(C)C)C(=O)N[C@@H](C(C)C)C(=O)N(C)[C@@H](CC(C)C)C(=O)N[C@@H](C)C(=O)N[C@H](C)C(=O)N(C)[C@@H](CC(C)C)C(=O)N(C)[C@@H](CC(C)C)C(=O)N(C)[C@@H](C(C)C)C(=O)N1C [VALSPODAR] |  |  | inhibitor [+] | inhibitor [+] | inhibitor [+]
4 | CC(C)(C)NC(=O)[C@@H]1CN(Cc2cccnc2)CCN1C[C@@H](O)C[C@@H](Cc1ccccc1)C(=O)N[C@H]1c2ccccc2C[C@H]1O.O | substrate [+] | substrate [+] |  |  | 
